In ChEMBL document CHEMBL1159122 (Bioorg Med Chem, 2010):
One block for each molecule: values may come before it. Calls of active or inactive are those of the source. The calls are words filed in the database; no cut-off is given here.

Assays:
THP-1 [1] = assay: Antiinflammatory activity in human THP1 cells assessed as inhibition of LPS-induced TNFalpha release at 10 uM by ELISA; type: functional
Summary of the method: (§1)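 THP-1 monocytes differentiated to macrophages over 72 h with conditioned medium from cells given 200 ng/mL PMA for 24 h, washed, and rested 24 h. Cells pretreated with compound (0.01–10 uM) for 1 h at 37 °C, then stimulated with 100 ng/mL LPS for 24 h. TNF-α release measured, mean ± SD of duplicates.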

[2] = target: T1, Prostaglandin G/H synthase 1 (Mus musculus, UniProt P22437); assay: Inhibition of COX1 in mouse RAW264.7 cells by enzyme immunoassay; type: cell-based
T1 sequence (P22437 whole entry): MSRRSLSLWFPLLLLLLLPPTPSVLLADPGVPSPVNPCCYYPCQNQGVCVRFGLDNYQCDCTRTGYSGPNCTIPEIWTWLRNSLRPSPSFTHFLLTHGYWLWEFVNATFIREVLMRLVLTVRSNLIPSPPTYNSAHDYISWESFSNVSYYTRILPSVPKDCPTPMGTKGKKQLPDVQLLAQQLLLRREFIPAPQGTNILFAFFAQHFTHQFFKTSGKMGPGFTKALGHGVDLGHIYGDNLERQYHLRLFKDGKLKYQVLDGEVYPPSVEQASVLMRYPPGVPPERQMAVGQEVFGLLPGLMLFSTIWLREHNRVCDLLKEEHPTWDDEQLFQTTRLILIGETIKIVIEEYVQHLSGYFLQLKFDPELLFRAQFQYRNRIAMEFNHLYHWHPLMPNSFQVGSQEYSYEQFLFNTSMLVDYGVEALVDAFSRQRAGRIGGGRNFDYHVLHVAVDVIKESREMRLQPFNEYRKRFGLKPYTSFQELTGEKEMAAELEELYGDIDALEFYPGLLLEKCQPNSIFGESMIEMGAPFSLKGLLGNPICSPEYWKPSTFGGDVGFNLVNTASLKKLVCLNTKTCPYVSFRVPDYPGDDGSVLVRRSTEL
Summary of the method: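 RAW 264.7 cells (5×10^5/well) grown overnight in DMEM with 10% FBS, then washed with PBS. Cells were not LPS-stimulated. Serum-free, phenol red-free DMEM; compound pretreatment 1 h at 37 °C, then 30 µM arachidonic acid for 30 min at 37 °C. PGE2 in the medium measured by EIA.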

[3] = target: T2, Prostaglandin G/H synthase 2 (Homo sapiens) (UniProt P35354); assay: Inhibition of human recombinant COX2 expressed in insect Sf9 cells at 10 uM by enzyme immunoassay
T2 sequence (whole entry): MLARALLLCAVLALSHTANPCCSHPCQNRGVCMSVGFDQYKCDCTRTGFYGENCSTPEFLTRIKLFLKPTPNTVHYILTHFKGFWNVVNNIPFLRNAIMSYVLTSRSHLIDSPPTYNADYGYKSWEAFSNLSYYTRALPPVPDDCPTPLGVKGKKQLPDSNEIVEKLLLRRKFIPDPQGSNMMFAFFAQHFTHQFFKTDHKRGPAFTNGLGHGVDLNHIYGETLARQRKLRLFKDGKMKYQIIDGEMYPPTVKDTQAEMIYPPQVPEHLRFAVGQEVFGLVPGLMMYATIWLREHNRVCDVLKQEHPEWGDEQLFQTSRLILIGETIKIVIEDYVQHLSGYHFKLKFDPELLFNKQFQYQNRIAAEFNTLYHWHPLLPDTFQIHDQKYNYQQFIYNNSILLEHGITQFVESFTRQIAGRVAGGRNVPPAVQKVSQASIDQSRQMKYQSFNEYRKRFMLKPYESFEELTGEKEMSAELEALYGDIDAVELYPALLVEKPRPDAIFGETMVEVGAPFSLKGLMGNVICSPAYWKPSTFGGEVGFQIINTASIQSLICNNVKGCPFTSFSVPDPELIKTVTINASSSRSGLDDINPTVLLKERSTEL

[4] = target: T3, Prostaglandin G/H synthase 2 (Mus musculus, UniProt Q05769); assay: Inhibition of COX2 in mouse RAW264.7 cells by enzyme immunoassay
T3 sequence (Q05769 whole entry): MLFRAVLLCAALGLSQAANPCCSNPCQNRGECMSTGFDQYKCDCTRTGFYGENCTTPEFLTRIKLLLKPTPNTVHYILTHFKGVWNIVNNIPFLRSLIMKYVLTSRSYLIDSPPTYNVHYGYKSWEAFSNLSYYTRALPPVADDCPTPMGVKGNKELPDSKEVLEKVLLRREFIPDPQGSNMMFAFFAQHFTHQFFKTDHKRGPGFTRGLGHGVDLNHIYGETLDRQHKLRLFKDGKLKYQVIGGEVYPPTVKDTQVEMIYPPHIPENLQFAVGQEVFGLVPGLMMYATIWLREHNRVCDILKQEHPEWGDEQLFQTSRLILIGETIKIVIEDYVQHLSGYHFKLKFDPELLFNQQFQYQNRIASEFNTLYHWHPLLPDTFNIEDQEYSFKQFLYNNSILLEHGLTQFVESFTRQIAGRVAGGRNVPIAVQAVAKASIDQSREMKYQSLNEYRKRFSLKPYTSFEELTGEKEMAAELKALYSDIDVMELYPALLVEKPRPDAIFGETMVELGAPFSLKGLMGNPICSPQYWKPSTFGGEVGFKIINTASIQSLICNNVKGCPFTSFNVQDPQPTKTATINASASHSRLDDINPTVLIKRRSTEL

[5] = target: T4, Prostaglandin G/H synthase 1 (Homo sapiens, UniProt P23219); assay: Inhibition of human recombinant COX1 in human platelets at 10 uM by enzyme immunoassay
Summary of the method: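 Washed human platelets (5×10^7 cells/mL) in modified HEPES buffer pH 7.4, preincubated with compound 15 min at 37 °C. Reaction started with 100 µM arachidonic acid, run 15 min at 37 °C, stopped with 1 N HCl. PGE2 quantified by EIA.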

[6] = target: T5, Polyunsaturated fatty acid 5-lipoxygenase (Homo sapiens, UniProt P09917); assay: Inhibition of LOX5 in human PMBL by enzyme immunoassay
T5 sequence (P09917 whole entry): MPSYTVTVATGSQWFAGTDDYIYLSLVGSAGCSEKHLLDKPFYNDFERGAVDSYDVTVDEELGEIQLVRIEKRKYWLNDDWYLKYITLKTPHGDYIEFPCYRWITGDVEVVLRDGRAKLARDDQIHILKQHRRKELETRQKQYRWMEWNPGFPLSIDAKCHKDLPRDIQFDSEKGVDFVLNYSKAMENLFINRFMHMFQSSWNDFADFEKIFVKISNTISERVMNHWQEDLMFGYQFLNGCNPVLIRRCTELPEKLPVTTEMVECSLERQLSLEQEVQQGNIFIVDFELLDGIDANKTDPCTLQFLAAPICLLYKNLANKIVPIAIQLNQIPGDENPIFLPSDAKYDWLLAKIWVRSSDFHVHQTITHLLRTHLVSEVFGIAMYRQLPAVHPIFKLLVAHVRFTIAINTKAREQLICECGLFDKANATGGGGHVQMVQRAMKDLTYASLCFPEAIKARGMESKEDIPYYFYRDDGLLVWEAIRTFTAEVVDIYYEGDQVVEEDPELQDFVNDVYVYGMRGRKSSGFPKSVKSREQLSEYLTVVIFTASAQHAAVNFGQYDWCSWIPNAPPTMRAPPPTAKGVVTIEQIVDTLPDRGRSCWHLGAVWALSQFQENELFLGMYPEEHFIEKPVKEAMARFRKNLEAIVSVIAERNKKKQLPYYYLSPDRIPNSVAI
Summary of the method: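 Human peripheral blood mononuclear leukocytes (5×10^6 cells/mL) in HBSS pH 7.4, preincubated with compound 15 min at 37 °C. Stimulated with 30 µM A23187 for 15 min at 37 °C, stopped with 1 N HCl, neutralized with NaOH and centrifuged. Supernatant LTB4 measured by EIA.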

THP-1 [7] = assay: Antiinflammatory activity in human THP1 cells assessed as inhibition of LPS-induced TNFalpha release at 1 uM by ELISA; type: functional; summary of the method: as §1
[8] = target: T4, Prostaglandin G/H synthase 1; assay: Inhibition of human recombinant COX1 in human platelets by enzyme immunoassay
Summary of the method: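 Source was washed human platelets (5×10^7 cells/mL) in modified HEPES buffer, pH 7.4. Compounds were preincubated 15 min at 37 °C, then 100 µM arachidonic acid was added for 15 min at 37 °C. The reaction was stopped with 1 N HCl. COX-1 activity was read as PGE2 by EIA.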

[9] = target: T2, Prostaglandin G/H synthase 2 (Homo sapiens); settings: THP-1, at 10 µM
[10] = target: Mitogen-activated protein kinase 14 (Homo sapiens) (UniProt Q16539); assay: Inhibition of p38alpha MAPK at 10 uM
THP-1 [11] = assay: Antiinflammatory activity in human THP1 cells assessed as inhibition of LPS-induced TNFalpha release by ELISA; type: functional, cell-based
Summary of the method: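 Differentiated THP-1 macrophages were used. They were made by 72 h culture in conditioned medium from THP-1 cells treated with 200 ng/mL PMA for 24 h, washed and rested 24 h. Cells were preincubated with compounds at 0.01, 0.1, 1 and 10 µM for 1 h at 37 °C, then stimulated with 100 ng/mL LPS for 24 h. Duplicate determinations, mean ± SD.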

[12] = target: T6, Prostaglandin G/H synthase 2 (Homo sapiens, UniProt P35354); assay: Inhibition of human recombinant COX2 expressed in insect Sf9 cells by enzyme immunoassay
T6 sequence (P35354 whole entry): T2 sequence (whole entry)

T4 sequence (P23219 whole entry): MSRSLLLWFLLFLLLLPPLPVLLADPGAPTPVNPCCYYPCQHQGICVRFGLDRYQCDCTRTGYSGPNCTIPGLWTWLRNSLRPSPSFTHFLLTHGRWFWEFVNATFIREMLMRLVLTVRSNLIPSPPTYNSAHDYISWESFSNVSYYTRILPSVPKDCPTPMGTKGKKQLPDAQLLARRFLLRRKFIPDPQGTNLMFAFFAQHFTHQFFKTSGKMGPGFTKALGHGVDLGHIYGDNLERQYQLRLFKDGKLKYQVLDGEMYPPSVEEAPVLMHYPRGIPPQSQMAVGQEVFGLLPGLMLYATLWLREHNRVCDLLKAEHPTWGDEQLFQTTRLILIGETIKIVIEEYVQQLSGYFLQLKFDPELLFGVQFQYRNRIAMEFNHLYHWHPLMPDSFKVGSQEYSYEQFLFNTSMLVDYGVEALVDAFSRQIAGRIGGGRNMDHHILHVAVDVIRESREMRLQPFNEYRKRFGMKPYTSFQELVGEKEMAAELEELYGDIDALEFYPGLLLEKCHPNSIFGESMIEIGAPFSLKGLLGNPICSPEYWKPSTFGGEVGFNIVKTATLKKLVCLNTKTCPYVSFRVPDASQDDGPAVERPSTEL
Mitogen-activated protein kinase 14 (Homo sapiens), sequence (Q16539 whole entry): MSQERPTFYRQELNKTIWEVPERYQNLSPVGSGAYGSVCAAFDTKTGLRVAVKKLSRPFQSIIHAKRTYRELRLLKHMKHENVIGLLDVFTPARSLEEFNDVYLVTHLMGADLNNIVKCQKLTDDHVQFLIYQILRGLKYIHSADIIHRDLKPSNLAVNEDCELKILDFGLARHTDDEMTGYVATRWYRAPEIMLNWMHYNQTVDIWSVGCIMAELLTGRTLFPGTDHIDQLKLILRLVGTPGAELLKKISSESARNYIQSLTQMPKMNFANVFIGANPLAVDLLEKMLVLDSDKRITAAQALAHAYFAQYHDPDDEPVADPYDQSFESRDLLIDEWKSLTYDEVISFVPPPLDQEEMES

- IC50 [2]: 63700 nM
Structure (SMILES): CS(=O)(=O)Nc1ccc([N+](=O)[O-])cc1OC1CCCCC1 [NS-398]

- inhibition [3]: 23%
- IC50 [4]: 18100 nM
- inhibition [5]: 39%
- IC50 [6]: 470 nM
- IC50 [2]: 1500 nM
Structure (SMILES): O=[N+]([O-])c1ccc2c(c1)S(c1ccc(Br)cc1)=NS2(=O)=O (stereo unspecified)
- Activity (THP-1 [1]): inactive

- inhibition [3]: 27%
- inhibition [5]: 17%
Structure (SMILES): NS(=O)(=O)c1ccc2c(c1)S(c1ccc(Br)cc1)=NS2(=O)=O (stereo unspecified)

- IC50 [4]: 4400 nM
- IC50 [8]: 6700 nM
- IC50 [6]: 1220 nM
- inhibition [9]: 77%
- IC50 [2]: 2100 nM
- inhibition [10]: inactive
- IC50 (THP-1 [11]): 440 nM
- IC50 [12]: 1700 nM
Structure (SMILES): O=[N+]([O-])c1ccc2c(c1)S(=O)(=O)N=S2c1ccc(Br)cc1 (stereo unspecified)
- inhibition at 10 µM (THP-1 [1]): 92%

The remaining lines, values behind:

Structure (SMILES): Cc1ccc(-c2cc(C(F)(F)F)nn2-c2ccc(S(N)(=O)=O)cc2)cc1
- Activity (THP-1 [1]): inactive

Structure (SMILES): C[C@@H]1C[C@H]2[C@@H]3CCC4=CC(=O)C=C[C@]4(C)[C@@]3(F)[C@@H](O)C[C@]2(C)[C@@]1(O)C(=O)CO [DEXAMETHASONE]
- inhibition at 1 µM (THP-1 [7]): 89%

Structure (SMILES): COc1ccc2c(c1)c(CC(=O)NCCc1ccccc1)c(C)n2C(=O)c1ccc(Cl)cc1
- IC50 [2]: 56700 nM
